High-throughput results from PubChem BioAssay.
In the library only some 2.3% were active in any assay of this set; here they are far more common.
TRPC6 inhibitor – inhibitors of mouse TRPC6 channel; B-score at 10 µM; 310,000 tested, 1.1% active; HEK293-TRPC6, membrane potential dye, ACh-evoked depolarization; active compounds read low; Q61143; AID 2553;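 active means B-score under library mean minus 3 SD, initial fluorescence not abnormally high, positive integrated signal ratio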;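 further: B-score derived from integrated fluorescence ratio over the kinetic read; more negative B-score means stronger inhibition of depolarization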
TRPC4 block – blocks the mouse TRPC4 cation channel. Q9QUQ5. B-score at 10 µM. HEK293 TRPC4beta/mu-opioid, DAMGO-evoked Fluo4 calcium flux; active compounds read low. 300,000 tested, 0.39% active;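 active means B-score over 3 SD under the library average, no early fluorescence shift, positive overall ratio signal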
Target sequence (Q9QUQ5 whole entry, looked up): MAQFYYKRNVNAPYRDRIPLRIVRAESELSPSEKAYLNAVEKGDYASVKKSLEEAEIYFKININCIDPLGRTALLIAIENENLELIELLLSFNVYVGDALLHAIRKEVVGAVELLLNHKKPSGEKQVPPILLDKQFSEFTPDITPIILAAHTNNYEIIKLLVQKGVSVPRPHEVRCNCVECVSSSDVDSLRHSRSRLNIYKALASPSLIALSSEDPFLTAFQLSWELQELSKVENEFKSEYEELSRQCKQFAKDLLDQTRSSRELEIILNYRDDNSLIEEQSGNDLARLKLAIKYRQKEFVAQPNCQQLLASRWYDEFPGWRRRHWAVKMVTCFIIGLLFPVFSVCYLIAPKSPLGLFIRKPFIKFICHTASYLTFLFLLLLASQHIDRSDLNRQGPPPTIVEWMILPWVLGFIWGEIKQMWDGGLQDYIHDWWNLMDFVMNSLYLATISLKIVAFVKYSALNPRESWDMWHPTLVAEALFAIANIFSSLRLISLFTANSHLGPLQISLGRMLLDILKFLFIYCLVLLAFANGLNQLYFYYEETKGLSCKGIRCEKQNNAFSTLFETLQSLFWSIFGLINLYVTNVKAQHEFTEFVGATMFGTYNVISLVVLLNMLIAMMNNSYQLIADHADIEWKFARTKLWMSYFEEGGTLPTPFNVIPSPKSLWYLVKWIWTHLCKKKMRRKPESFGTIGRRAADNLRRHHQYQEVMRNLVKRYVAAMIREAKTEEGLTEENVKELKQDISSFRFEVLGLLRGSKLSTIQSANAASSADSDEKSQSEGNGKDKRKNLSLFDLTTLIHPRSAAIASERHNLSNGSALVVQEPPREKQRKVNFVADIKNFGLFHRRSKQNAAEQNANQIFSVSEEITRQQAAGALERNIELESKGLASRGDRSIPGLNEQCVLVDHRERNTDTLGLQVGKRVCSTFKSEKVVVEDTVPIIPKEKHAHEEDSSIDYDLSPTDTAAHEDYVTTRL
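Assay system: TRPC4beta/mu-opioid receptor HEK293 cell line; compound dosing: single concentration per test compound; detection: Fluo4 Ca2+ flux fluorescence; evaluation: per-well B score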
TRPC6 activator – mouse TRPC6 channel activation | HEK293-TRPC6 membrane potential dye fluorescence; active compounds read high | AID 2550 | 310,000 tested, 0.13% active | B-score at 10 µM;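 active means B-score of the integrated fluorescence ratio above library mean plus 3 SD, and starting fluorescence ratio within library mean plus 5 SD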;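 further: higher score means more depolarization so channel activation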
TRPC4 act – TRPC4 (mouse) channel activation; Q9QUQ5; HEK293 TRPC4beta/mu-opioid, Fluo4 calcium fluorescence; active compounds read high; B-score at 10 µM; 310,000 tested, 0.49% active;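 active means B-score above 5 SD of library B-scores, and initial fluorescence ratio not above library mean plus 5 SD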;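 further: positive B-score marks a calcium rise read as TRPC4 activation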
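Test system: HEK293 cells stably co-expressing mouse TRPC4beta and mu-opioid receptor | Schedule: Fluo4 dye loading 45 min at room temperature, 110 s recording | Measured by: Kinetic Fluo4 calcium fluorescence, 5 s baseline at 1 Hz | Evaluation: B score of integrated ratio | Controls: Buffer (low) and maximal DAMGO (high)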
TRPC4 PAM – TRPC4 (mouse) allosteric potentiation; B-score at 10 µM; 310,000 tested, 0.42% active; AID 2227; HEK293 TRPC4beta/mu-opioid, DAMGO EC20, Fluo-4 Ca2+ flux; active compounds read high; Q9QUQ5;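 active means B-score of calcium response area above 5 SD of library B-scores, with initial fluorescence ratio within 5 SD of library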;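 further: B-score of integrated fluorescence ratio over time as area under calcium response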
TRPC4 spec 2 – mouse TRPC4 off-target activity of TRPC6 inhibitors, second screen. shares compounds with TRPC6 inhibitor. HEK293 TRPC4/MOR, membrane potential dye fluorescence; channel activated by saturating DAMGO dose. inhibition, % at 10 µM. 920 tested, 42% active;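 active means compounds whose fluorescence signal differed from control wells by over 3 SD, either direction, in both duplicate plates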
TRPC4 spec – mouse TRPC4 off-target activity of TRPC6 inhibitors; AID 2777; activity change, negative = inhibition, % at 10 µM; shares compounds with TRPC6 inhibitor; 920 tested, 61% active; HEK293 TRPC4/mu-opioid, membrane potential fluorescence;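 active means rise or fall in signal beyond 3 SD of buffer-only wells in both replicate plates, either sign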;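 further: integrated kinetic ratio of fluorescence range over baseline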
HEK293 MPD ctr 2-1 – second check of TRPC6 inhibitor effects in parental HEK293 cells; shares compounds with TRPC6 inhibitor; parental HEK293 membrane potential dye fluorescence; maximal acetylcholine challenge after compound addition; signal change vs control, % at 10 µM; 920 tested, 31% active;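 active means membrane potential signal moving either way by over 3 SD of the maximum-effect control, in both duplicate plates, meaning non-specific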
HEK293 MPD ctr-1 – parental HEK293 nonspecific activity of TRPC6 inhibitors. shares compounds with TRPC6 inhibitor. parental HEK293 membrane potential dye fluorescence. membrane potential signal change, % at 10 µM. 920 tested, 60% active;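 active means membrane potential signal shifting up or down by more than 3 SD of buffer-only wells, on both duplicate plates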
HEK293 MPD ctr-2 – counter-screen for TRPC6 modulators: effect in parental HEK293 cells | membrane potential signal change, % at 10 µM | membrane potential dye fluorescence | AID 488924 | shares compounds with TRPC6 inhibitor | 2,400 tested, 51% active;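 active means membrane potential signal moves up or down beyond 5 SD from buffer-only wells, on both duplicate plates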
HEK293 MPD ctr 2-2 – parental HEK293 nonspecific activity of TRPC6 modulators, second screen; 2,400 tested, 14% active; AID 488926; membrane potential dye fluorescence; after compound, maximal acetylcholine stimulation; inhibition, % at 10 µM; shares compounds with TRPC6 inhibitor;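 active means membrane potential signal drops by more than 5 SD from the mean control signal, in both duplicate plates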;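 further: plate controls were acetylcholine ECmax control wells for no effect and buffer only wells for full effect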
TRPC4/MOR mod – mouse TRPC4 off-target activity of TRPC6 modulators; shares compounds with TRPC6 inhibitor; HEK293 TRPC4/mu-opioid, membrane potential fluorescence; percent change from control (negative = decrease, positive = increase), % at 10 µM; 2,400 tested, 69% active; AID 488927;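 active means membrane potential signal moved up or down beyond 5 SD of buffer control wells, in both duplicate plates, actives on both sides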;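 further: plate controls were assay buffer wells for no effect and DAMGO maximal-effect wells for full effect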
TRPC4 ctr inh 2 – mouse TRPC4 off-target activity of TRPC6 modulators, second screen; AID 488928; inhibition, % at 10 µM; HEK293 TRPC4/mu-opioid, membrane potential dye fluorescence; stimulated with maximal-effect DAMGO; 2,400 tested, 55% active; shares compounds with TRPC6 inhibitor;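 active means drop in membrane potential signal beyond 5 SD of the control wells in both duplicate plates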;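 further: TRPC4 counter screen for TRPC6 hits run under conditions tuned for TRPC6 not TRPC4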
TRPC6 inh conf – mouse TRPC6 inhibitor confirmation; shares compounds with TRPC6 inhibitor; HEK293-TRPC6, membrane potential dye, ACh-evoked depolarization; inhibition, % at 10 µM; 3,300 tested, 43% active; AID 488960;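 active means fluorescence ratio falls more than 5 SD below the full-stimulation control mean, in both duplicate runs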;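 further: integrated fluorescence ratio of peak minus minimum over baseline after agonist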
TRPC6 act confirm – confirmation of mouse TRPC6 activators; shares compounds with TRPC6 inhibitor; HEK293-TRPC6 membrane potential dye fluorescence, FDSS; activation, % at 10 µM; 2,800 tested, 11% active; AID 488961;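 active means ratio signal rise beyond 5 SD above unstimulated control wells' mean, seen in both duplicate runs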;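 further: plate controls were buffer EC0 wells for no effect and acetylcholine ECmax response for full effect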
Starred values were filed as active, the others as inactive; i = inactive; . = no result shown; + = active, no number.

SMILES | TRPC6 inhibitor | TRPC4 block | TRPC6 activator | TRPC4 act | TRPC4 PAM | HEK293 MPD ctr-2 | HEK293 MPD ctr 2-2 | TRPC4/MOR mod | TRPC4 ctr inh 2 | TRPC6 inh conf | TRPC6 act confirm | others
CCOC(=O)c1c(C)n(C)c2ccc(O)c(CN3CCN(C)CC3)c12 | i | i | i | i | i | . | . | . | . | . | .
CCN(CCN(C)C)C(=O)c1ccc2c(c1NCCO)C(=O)c1ccccc1C2=O | -5.89* | i | i | i | i | -168.0%* | i | -34.5%* | 49.0%* | 45.0%* | i
Cc1c(Cc2ccccc2)c(NCCN(C)C)n2c(nc3ccccc32)c1C#N | -5.97* | i | i | i | i | i | i | i | 54.0%* | i | i
CN(C)CCNC(=O)c1c(NC(=O)c2ccccc2)sc2c1CCCC2 | -5.61* | i | i | 97* | i | -149.5%* | i | -24.5%* | 80.0%* | 53.0%* | i
Cc1ccc(C)c(N2CCN(C(=O)CCCOc3cc(=O)n(C)c4ccccc34)CC2)c1 | -6.23* | i | i | i | i | 139.0%* | i | 30.5%* | i | 55.0%* | .
COc1ccc(-c2csc(N(CCCN(C)C)C(=O)c3ccc(C)cc3)n2)cc1 | -6.49* | i | i | i | i | i | i | i | 81.5%* | 56.0%* | i
COc1cc(OC)cc(C(=O)Nc2cccc(NC(=O)c3ccccc3)c2)c1 | i | i | i | i | i | . | . | . | . | . | .
O=C(NCC(=O)N1CCC2(CC1)NCCc1[nH]cnc12)c1ccc2ccccc2c1 | i | i | i | i | i | . | . | . | . | . | .
CN(C)C(CNc1ccc(S(C)(=O)=O)cc1[N+](=O)[O-])Cc1ccccc1 (configuration not stated) | -5.09* | i | i | i | i | i | i | i | 31.5%* | i | i
CCNC(=S)N(CCc1c(C)[nH]c2ccc(Cl)cc12)Cc1cccnc1 | -5.83* | i | i | i | i | i | i | i | i | i | i
C=CCNC(=S)N1CCN(c2ccccc2Cl)CC1 | i | i | i | i | i | . | . | . | . | . | .
CC(=O)c1cc(F)c(N2CCN(C(=O)COc3ccc(F)cc3)CC2)cc1C | -5.66* | i | i | i | i | i | i | 10.0%* | i | i | i
CCCN(CCC)CC(O)Cn1cc(/C=C/C(=O)c2cccs2)c2ccccc21 (configuration not stated) | -10.6* | i | i | i | i | . | . | . | . | i | i | TRPC4 spec 2=24.0%*;TRPC4 spec=9.6%*;HEK293 MPD ctr 2-1=i;HEK293 MPD ctr-1=16.5%*
Cc1cc(N2CCN(C)CC2)nc2ccc(NC(=S)NC3CC3)cc12 | i | i | i | i | i | . | . | . | . | . | .
CC(C)C(=O)Nc1c2c(nc3ccccc13)N(C)CC2 | i | i | i | i | i | . | . | . | . | . | .
CCOC(=O)c1cn(Cc2ccccc2)c2cc(C)nn2c1=O | i | i | i | i | i | . | . | . | . | . | .
CCCC(=O)Nc1cc(C)c(NC(=O)c2ccco2)cn1 | i | i | i | i | i | . | . | . | . | . | .
Cc1cc(C)n(C(=O)c2c([N+](=O)[O-])c(C)nn2C)n1 | i | i | i | i | i | . | . | . | . | . | .
COC(=O)CCC(=O)Nc1nnc(C(F)(F)F)s1 | i | i | i | i | i | . | . | . | . | . | .
C=CSc1sc(Cl)c(N2CCOCC2)c1[N+](=O)[O-] | i | i | i | i | i | . | . | . | . | . | .
Cc1ccc(O)c(Sc2cc(C)ccc2O)c1 | -8.44* | -6* | i | i | i | . | . | . | . | 70.9%* | i | TRPC4 spec 2=i;TRPC4 spec=-13.4%*;HEK293 MPD ctr 2-1=i;HEK293 MPD ctr-1=-141.0%*
S=C(NCCN(C1CCCCC1)C1CCCC1)Nc1cccc(Cl)c1 | -6.09* | i | i | i | i | 95.0%* | i | 18.5%* | 70.0%* | 56.5%* | .
CCN1C(=O)/C(=C\N2CCCCCC2)SC1=S | -7.23* | i | i | i | i | . | . | . | . | i | i | TRPC4 spec 2=i;TRPC4 spec=i;HEK293 MPD ctr 2-1=i;HEK293 MPD ctr-1=i
CCCCC(O)(c1ccc(F)cc1)C(CN1CCOCC1)c1ccc(Cl)cc1 (configuration not stated) | i | i | i | i | i | . | . | . | . | . | .
Cc1ccccc1SCCNC(=O)CCc1ccccc1 | i | i | i | i | i | . | . | . | . | . | .
O=C(NCc1nc2ccccc2[nH]1)C1=C[C@@H](c2ccc(C(F)(F)F)cc2)C[C@@H](OCc2ccc(CO)cc2)O1 | i | i | i | i | i | . | . | . | . | . | .
CCOc1ccc(Br)cc1C(=O)N/N=C/c1c[nH]c2ccccc12 | i | i | i | i | i | . | . | . | . | . | .
COc1ccc(C=Nc2ccc3[nH]ncc3c2)c(O)c1 | i | i | i | i | i | . | . | . | . | . | .
